Compounds with a hit are over-represented: about 3.9% of the library has one in this group of screens.
STAT1 activator – increases IFN-gamma driven STAT1 reporter signal; NIH 3T3 STAT1-luciferase reporter, luminescence; 100% = IFN-gamma alone, no compound; 200,000 compounds, 2.6% hits; activation (% of control), % at 5.5 µM;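 active = activation above the screen-wide mean activation plus 3 SD, cut at about 130% in these data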
STAT1 blocker – inhibitors of IFN-gamma induced STAT1 signaling. AID 920. NIH 3T3 STAT1-luciferase reporter, luminescence. 200,000 compounds, 0.35% hits. inhibition, % at 5.5 µM;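 active = inhibition above a set limit, the mean inhibition across all tested compounds plus 3 SD, cut at about 34% in these data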
Pf gametocyte – inhibitors of late stage P. falciparum gametocyte viability. P. falciparum stage V gametocytes, ATP luminescence, 24 h. inhibition, % at 10.9 µM. 150,000 compounds, 0.065% hits;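 active = inhibition above the mean plus 3 SD of compounds within the control limits, set per campaign, cut at about 38% in these data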
APP 5'UTR act – APP 5'UTR luciferase reporter activation; 190,000 compounds, 1% hits; activation, % at 2 µM; SH-SY5Y APP 5'UTR luciferase reporter, luminescence; zero percent = DMSO vehicle wells;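 active = activation above a set limit, based on mean plus 3 SD of controls, cut at about 140% in these data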
NF-kB neuron act – compounds increasing NF-kB expression in human neuronal cells; NF-kB reporter expression; hits give high values; fold change at 12.5 µM; 190,000 compounds, 1.6% hits; in the data active = fold change above about 3.3
STAT3 activator – increases IL-6 driven STAT3 reporter signal; AID 871; activation (% of control), % at 5.6 µM; U3A cells, IL-6 STAT3-luciferase reporter, luminescence; 100% = signal with IL-6 EC80 alone; 190,000 compounds, 0.91% hits;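 active = activation above the screen-wide mean of compound activation plus 3 SD, cut at about 130% in these data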
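Detection: reporter luminescence signal / Assay system: STAT1-lacking human U3A cells, STAT3 luciferase reporter / Incubation: compound pre-incubation 1 h before IL-6, then 6 h stimulation at 37 °C / Control set: IL-6-only high control / Read-out: % activation relative to IL-6 control / Probe or stimulus: Interleukin-6, 33 ng/mL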
Hits are given with their value; i = inactive; nt = no result given.

SMILES	STAT1 activator	STAT1 blocker	Pf gametocyte	APP 5'UTR act	NF-kB neuron act	STAT3 activator
O=C(O)c1cccc(COc2ccccc2Cl)c1	nt	nt	nt	nt	15	nt
O=C(NCc1ccc(OC(F)(F)F)cc1)c1cccc2c1C(=O)c1ccc(N3CCCCC3)cc1S2(=O)=O	nt	nt	i	nt	nt	nt
NS(=O)(=O)c1ccc(N=Nc2c(O)ccc3ccccc23)cc1	132.5	i	i	i	i	i
CCNC(=S)N1CCN(C(=O)C(Cc2ccccc2)NC(C)=O)CC1 (stereo not given)	i	i	i	i	i	i
Cc1cc(C)n2nc(-c3ccsc3-n3c(C)ccc3C)cc2n1	i	i	nt	i	i	i
C=CCNc1nc(N2CCCCC2)c(C#N)c2c1CN(Cc1ccccc1)CC2	i	i	i	i	4.7	i
Brc1ccc(-c2csc(-c3ccncc3)n2)cc1	i	i	nt	i	i	i
Cc1c(C)c(C)c(C(=O)C2CCN(c3ccc([N+](=O)[O-])cn3)CC2)c(C)c1C	nt	nt	i	nt	nt	nt
CCCc1nnc(NC(=O)c2cn(CC)c3cc(N4CCN(C)CC4)c(F)cc3c2=O)s1	nt	nt	i	nt	nt	nt
Clc1ccc(/C=C/c2nc3ccccc3[nH]2)cc1	i	53.4	nt	nt	3.8	i
COc1ccc(/C=N/OC(=O)Nc2ccccc2OC)cc1	i	i	i	i	6.27	i
Cc1ccc(C(=O)Nc2ccc(Cl)cn2)cc1	i	i	i	172.1	6.61	i
Cc1ccc(C)c(NC(=O)c2nc(Cl)ccc2Cl)c1	i	i	i	i	i	i
CCOC(=O)N1CCN(C(=O)CSc2ccc(-c3ccc(OC)cc3)nn2)CC1	i	i	i	i	i	i
CC(C)N=C1NN=C(c2ccc(F)cc2)CS1	i	i	i	136	3.5	i
O=[N+]([O-])c1ccc2c(c1)nc1n2CCN(C2CCCCC2)C1	144	i	i	i	nt	i
CC1=C(C(=O)OC(C)C)C(c2coc3ccccc3c2=O)C2=C(CCCC2=O)N1 (stereo not given)	i	i	i	i	i	i
CN1CCN(C(=O)c2ccc(-n3cccn3)nc2)CC1	i	i	i	i	i	i
CCN1CCc2c(C#N)c(N3CCCCC3)nc(NCc3ccccc3)c2C1	i	i	i	i	i	i
CC(=O)c1sc(-c2ccccc2)cc1N	nt	nt	i	nt	nt	nt
CC(=O)Nc1ccc2nc(NC(=O)c3ccco3)sc2c1	nt	nt	i	nt	nt	nt
CCC(=O)n1nc(-c2ccc(Cl)cc2)nc1SC	i	i	nt	i	i	i
O=C(COc1ccc(Br)cc1Br)NC1CCCC1	141	i	nt	i	i	i
CCOCCOc1cccc(C(=O)NC(c2ccccc2)c2ccccc2)c1	nt	nt	i	nt	nt	nt
Cc1ccccc1C(=O)Nc1ccc(Cl)cn1	129.0	i	i	i	i	i
SMILES	STAT1 activator	STAT1 blocker	Pf gametocyte	APP 5'UTR act	NF-kB neuron act	STAT3 activator
COc1ccc(/C=C/C(=O)Nc2ccccc2C(=O)O)cc1	i	38.6	i	152.4	i	i
O=C1CSC2=NCN(c3ccc4c(c3)OCO4)CN12	i	i	nt	i	i	i
COc1cccc(C(=O)Nc2ccc(NC(=O)C(C)(C)C)cn2)c1	i	i	nt	137.8	i	i
C=CCN=C1NN=C(c2ccc3c(c2)OCCO3)CS1	i	64	i	i	i	i
c1ccc2c(c1)CCN(c1nc3cc4c(cc3s1)OCCO4)C2	i	36.7	i	147.8	i	i
CCNC(=O)NC(=O)C(C)OC(=O)CNS(=O)(=O)c1c(Cl)cc(Br)cc1Cl (stereo not given)	i	i	i	i	i	i
CCCCc1ccc(NC(=S)Nc2ccc(Cl)c(S(=O)(=O)N(C)C)c2)cc1	i	i	i	i	i	i
COc1cccc(-c2noc(-c3ccc4c(c3)OCO4)n2)c1	i	40.8	i	159.4	5.65	i
C[C@H](CO)N1C[C@H](C)[C@@H](CN(C)S(C)(=O)=O)Oc2c(NC(=O)c3ccncc3)cccc2C1=O	nt	nt	i	nt	nt	nt
O=C(Nc1nc2ccsc2c(=O)s1)c1ccc(F)cc1	nt	nt	i	nt	nt	nt
O=C(Nc1ccc(F)cc1F)c1cc2nc3c(c(C(F)(F)F)n2n1)CCCC3	i	i	nt	173	i	i
Cc1ccc(-n2c(C)cc(C3=NNC(=NC4CC4)SC3)c2C)cc1C	i	i	i	155	i	i
CC(C)Sc1nc2[nH]ncc2c(=O)[nH]1	i	i	i	i	i	i
Cc1ccc(C(C)(C)C)cc1S(=O)(=O)Nc1cccc(S(=O)(=O)NC2=NCCC2)c1	i	i	nt	i	i	i
[O-]/C(=C(\C(=S)Nc1cccc2ccccc12)[n+]1ccccc1)c1ccc(OC(F)F)cc1	i	i	i	i	i	i
